Measured values: paper PMC7547215 (Proceedings of the National Academy of Sciences of the …, 2020)
Read-outs that look alike come from different tables or passages of the source. One block for each molecule: values may come before it.

What was measured:
porcine RNase L [1] = molecular target: T1, porcine RNase L (Sus scrofa, UniProt A5H025); assay: Fluorescence-based RNase L endoribonuclease cleavage assay; format: biochemical
T1 sequence (A5H025 1-743): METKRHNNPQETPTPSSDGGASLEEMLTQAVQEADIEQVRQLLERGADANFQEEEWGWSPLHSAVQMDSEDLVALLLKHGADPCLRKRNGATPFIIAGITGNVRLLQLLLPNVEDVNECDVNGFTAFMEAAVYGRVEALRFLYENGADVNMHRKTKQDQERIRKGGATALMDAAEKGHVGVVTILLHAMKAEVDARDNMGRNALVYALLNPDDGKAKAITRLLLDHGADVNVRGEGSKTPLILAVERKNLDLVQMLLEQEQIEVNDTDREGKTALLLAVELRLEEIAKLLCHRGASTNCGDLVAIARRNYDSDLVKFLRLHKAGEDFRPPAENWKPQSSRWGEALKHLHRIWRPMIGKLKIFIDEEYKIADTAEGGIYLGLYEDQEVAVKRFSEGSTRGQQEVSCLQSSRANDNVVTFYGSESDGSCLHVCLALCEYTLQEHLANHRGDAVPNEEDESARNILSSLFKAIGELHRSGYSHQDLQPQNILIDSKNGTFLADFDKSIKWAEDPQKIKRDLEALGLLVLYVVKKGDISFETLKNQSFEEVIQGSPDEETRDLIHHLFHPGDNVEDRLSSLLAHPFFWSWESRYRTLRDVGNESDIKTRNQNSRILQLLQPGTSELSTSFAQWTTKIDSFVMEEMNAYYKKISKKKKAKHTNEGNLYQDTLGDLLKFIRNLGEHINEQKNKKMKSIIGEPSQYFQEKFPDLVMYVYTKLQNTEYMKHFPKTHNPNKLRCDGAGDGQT

murine IRE1 = murine IRE1 (Mus musculus, UniProt Q9EQY0); assay: Fluorescence-based IRE1 endoribonuclease cleavage assay; format: biochemical
porcine RNase L H680N = assay: Differential scanning fluorimetry; format: binding
[2] = system: casein kinase IIalpha (CK2α); conditions: cited from earlier work
porcine RNase L [3] = molecular target: T1, porcine RNase L; assay: BODIPY-ATP fluorescence polarization binding/competition assay
[4] = molecular target: T2, RNase L in human A549 cells (Homo sapiens, UniProt Q05823); assay: rRNA cleavage after pIC transfection in A549 cells; format: cell-based
T2 sequence (Q05823 1-741): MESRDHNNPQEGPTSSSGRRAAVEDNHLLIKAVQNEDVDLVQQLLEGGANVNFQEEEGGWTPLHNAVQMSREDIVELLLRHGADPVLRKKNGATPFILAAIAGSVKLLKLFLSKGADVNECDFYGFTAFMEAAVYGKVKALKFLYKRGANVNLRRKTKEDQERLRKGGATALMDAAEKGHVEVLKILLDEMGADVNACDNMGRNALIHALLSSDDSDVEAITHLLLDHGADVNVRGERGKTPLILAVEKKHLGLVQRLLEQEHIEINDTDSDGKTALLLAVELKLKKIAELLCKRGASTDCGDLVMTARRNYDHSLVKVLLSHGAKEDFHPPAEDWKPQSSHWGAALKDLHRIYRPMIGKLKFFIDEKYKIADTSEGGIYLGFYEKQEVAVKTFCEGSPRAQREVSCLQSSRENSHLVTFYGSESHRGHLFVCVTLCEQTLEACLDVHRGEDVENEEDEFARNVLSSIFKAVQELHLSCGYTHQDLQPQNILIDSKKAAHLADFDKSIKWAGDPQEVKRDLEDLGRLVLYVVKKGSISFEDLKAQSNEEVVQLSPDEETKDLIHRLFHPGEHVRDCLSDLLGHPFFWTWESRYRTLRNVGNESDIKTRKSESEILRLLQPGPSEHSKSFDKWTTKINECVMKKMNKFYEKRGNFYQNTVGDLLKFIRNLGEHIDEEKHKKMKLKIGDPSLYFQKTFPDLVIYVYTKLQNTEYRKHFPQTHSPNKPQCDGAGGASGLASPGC

Human CK2a = Human CK2a (Homo sapiens, UniProt P68400); assay: In vitro inhibition of CK2α kinase activity; format: biochemical
glycogen phosphorylase b = conditions: read-out: IC50, glycogen phosphorylase b; cited from earlier work
A549 cells = assay: Cell survival; format: cell-based, human; conditions: up to 25 μM (SU 3 to 25 μM), over 30 h
How it was run: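 Human A549 cells cultured with test compound across a concentration series. Dye-labelled cells imaged in real time, and percent survival calculated. Mean ± SD of three survival profiles.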

RNase L [5] = conditions: read-out: IC50, ribonuclease activity of RNase L in vitro; cited from earlier work
RNase L [6] = conditions: cited from earlier work

murine IRE1, sequence (Q9EQY0 21-977): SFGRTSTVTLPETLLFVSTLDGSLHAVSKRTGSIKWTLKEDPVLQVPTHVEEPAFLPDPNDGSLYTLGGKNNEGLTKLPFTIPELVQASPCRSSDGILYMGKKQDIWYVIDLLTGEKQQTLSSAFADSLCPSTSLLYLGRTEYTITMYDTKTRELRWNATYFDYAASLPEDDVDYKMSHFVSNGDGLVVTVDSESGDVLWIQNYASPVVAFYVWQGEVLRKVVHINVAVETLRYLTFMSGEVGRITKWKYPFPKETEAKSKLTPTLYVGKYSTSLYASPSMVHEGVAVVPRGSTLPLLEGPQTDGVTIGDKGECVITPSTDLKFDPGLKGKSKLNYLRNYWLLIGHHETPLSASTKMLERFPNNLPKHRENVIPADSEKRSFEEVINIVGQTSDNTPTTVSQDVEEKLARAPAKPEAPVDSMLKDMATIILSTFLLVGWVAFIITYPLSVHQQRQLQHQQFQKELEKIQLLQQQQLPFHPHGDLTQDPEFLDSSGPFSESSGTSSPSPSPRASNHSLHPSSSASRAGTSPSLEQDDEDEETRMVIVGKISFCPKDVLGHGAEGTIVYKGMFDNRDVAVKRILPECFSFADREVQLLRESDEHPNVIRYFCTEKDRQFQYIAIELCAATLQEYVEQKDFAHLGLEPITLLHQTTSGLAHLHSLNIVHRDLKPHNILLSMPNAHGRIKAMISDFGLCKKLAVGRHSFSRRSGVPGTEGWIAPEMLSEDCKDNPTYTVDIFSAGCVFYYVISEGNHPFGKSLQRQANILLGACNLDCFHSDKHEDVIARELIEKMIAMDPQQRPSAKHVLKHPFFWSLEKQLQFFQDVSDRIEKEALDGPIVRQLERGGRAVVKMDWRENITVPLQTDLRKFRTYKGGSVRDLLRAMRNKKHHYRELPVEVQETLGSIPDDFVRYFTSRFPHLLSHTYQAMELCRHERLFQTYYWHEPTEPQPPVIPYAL
Human CK2a, sequence (P68400 whole entry): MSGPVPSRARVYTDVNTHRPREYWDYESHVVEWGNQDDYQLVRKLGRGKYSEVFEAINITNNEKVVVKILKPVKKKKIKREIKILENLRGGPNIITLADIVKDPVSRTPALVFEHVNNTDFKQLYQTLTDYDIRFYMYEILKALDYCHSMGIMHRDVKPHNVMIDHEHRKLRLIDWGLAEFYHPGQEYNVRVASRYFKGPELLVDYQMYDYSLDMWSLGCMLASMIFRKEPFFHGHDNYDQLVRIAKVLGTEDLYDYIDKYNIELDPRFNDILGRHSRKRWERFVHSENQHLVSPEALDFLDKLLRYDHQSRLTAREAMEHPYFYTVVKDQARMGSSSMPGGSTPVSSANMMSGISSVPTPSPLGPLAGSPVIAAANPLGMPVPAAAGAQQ

- Effect on RNase L ribonuclease activity (porcine RNase L [1]; Fig. 2): ineffective at complete inhibition
- Effect on IRE1 ribonuclease activity (murine IRE1; Fig. 2): ineffective at complete inhibition
SMILES: Nc1ccc2ccc3c(N)ccc4ccc1c2c43 [1,6-diaminopyrene]

- Thermal stabilization of purified RNase L by ligand on its own (porcine RNase L H680N): pronounced stabilization
- ΔTm of RNase L (porcine RNase L H680N; named ligand(s) vs RNase L alone, SI Fig. S7, listed as ATP/MgCl2): 6 ± 0.2 °C
SMILES: Nc1ncnc2c1ncn2[C@@H]1O[C@H](COP(=O)(O)OP(=O)(O)OP(=O)(O)O)[C@@H](O)[C@H]1O [ATP]

SMILES: O=c1oc2c(O)c(O)cc3c(=O)oc4c(O)c(O)cc1c4c23 [EA, ellagic acid]
- IC50 (porcine RNase L [1]; IC50, RNase L ribonuclease activity, 10-point dose–response, commercially sourced fresh powder, Fig. 1C, mean ± SEM of four curves): 73.5 ± 0.2 nM
- Potency of casein kinase II inhibition [2]: 20 nM
- IC50 ([2]; read-out: IC50, casein kinase IIalpha (CK2α)): 40 nM
- Competitive displacement of BODIPY-ATP from RNase L (porcine RNase L [3]): neither EA nor VAL could competitively displace
- Decrease in potency in cells relative to in vitro against porcine RNase L ([4]; A549 and L929 cell lines): ~1,000 fold
- pIC-induced RNA cleavage pattern ([4]; A549 cells, 3 h preincubation, 12 ng/mL pIC for 2 h): progressively reduced in a concentration-dependent manner
- IC50 (Human CK2a): 419 nM
- IC50 (glycogen phosphorylase b): 3200 nM
- Cytotoxicity (A549 cells): not cytotoxic
- IC50 (murine IRE1): 270.6 ± 0.1 nM

SMILES: CCN(CC)CCNC(=O)c1c(C)[nH]c(/C=C2\C(=O)Nc3ccc(F)cc32)c1C [sunitinib]
- IC50 (RNase L [5]): 1400 nM
- Cytotoxicity (A549 cells): considerable cytotoxicity
- Concentration required for the repression of RNase L cleavage activity (RNase L [6]; in cells): ~5 µM
- IC50 (RNase L [6]; read-out: IC50, antiviral function of RNase L in cells): 1000 nM
